Several values for one entry are separate records, joined by “and”; a condition that tells them apart may be missing. Equal values may be shown once.
Tested on: Fibroblast
Test: Multiplex assay against human fibroblast
Assay type: toxicity, cell-based
In short: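 On a CQ1 microscope at 37°C and 5% CO2, live cells were imaged after compound addition. They had been stained at seeding with Hoechst33342, BioTracker Green Microtubule Cytoskeleton Dye, MitoTracker Red and Annexin V Alexa Fluor 680. CellPathfinder machine-learning gating assigned cells to Hoechst high-intensity objects or normal cells, normal cells to healthy, pyknosed or fragmented nuclei, and pyknosed cells to mitotic or apoptotic. Tubulin, mitochondrial-mass and membrane-permeability phenotypes are per cents of healthy-nucleus cells.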

[1] = 12 h, 1 µM, compound concentration 1 uM
[2] = 12 h, 10 µM, compound concentration 10 uM
[3] = 24 h, 1 µM, compound concentration 1 uM
[4] = 24 h, 10 µM, compound concentration 10 uM
[5] = 48 h, 1 µM, compound concentration 1 uM
[6] = 48 h, 10 µM, compound concentration 10 uM

## COc1cccc2c1c(NS(=O)(=O)c1ccc(Cl)s1)nn2Cc1cccc(CNC(=O)C(C)(C)O)c1
[1]
  Population Apoptotic (%): 43% and 33%
  Population Fragmented Nuclei (%): 16% and 26%
  Population Healthy Nuclei (%): 66% and 54%
  Population Hoechst High Intensity Objects (%): 0%
  Population Membrane Permeable-Phenotype (%): 1% and 4%
  Population Mitochondria Different-Phenotype (%): 2% and 1%
  Population Mitotic Cells (%): 56% and 66%
  Population Normal (%): 99% and 100%
  Population Pyknosed Nuclei (%): 17% and 18%
  Population Tubulin-Different-Phenotype (%): 27% and 18%
  Total Cell Count: 134 and 112
[2]
  Population Apoptotic (%): 42% and 41%
  Population Fragmented Nuclei (%): 13% and 24%
  Population Healthy Nuclei (%): 72% and 55%
  Population Hoechst High Intensity Objects (%): 2% and 7%
  Population Membrane Permeable-Phenotype (%): 1% and 7%
  Population Mitochondria Different-Phenotype (%): 11% and 4%
  Population Mitotic Cells (%): 57% and 58%
  Population Normal (%): 97% and 92%
  Population Pyknosed Nuclei (%): 13% and 19%
  Population Tubulin-Different-Phenotype (%): 37% and 55%
  Total Cell Count: 211 and 174
[3]
  Population Apoptotic (%): 55% and 50%
  Population Fragmented Nuclei (%): 19% and 28%
  Population Healthy Nuclei (%): 68% and 49%
  Population Hoechst High Intensity Objects (%): 2% and 1%
  Population Membrane Permeable-Phenotype (%): 2% and 7%
  Population Mitochondria Different-Phenotype (%): 3% and 5%
  Population Mitotic Cells (%): 44% and 50%
  Population Normal (%): 97% and 98%
  Population Pyknosed Nuclei (%): 12% and 22%
  Population Tubulin-Different-Phenotype (%): 28% and 35%
  Total Cell Count: 144 and 110
[4]
  Population Apoptotic (%): 48% and 50%
  Population Fragmented Nuclei (%): 11% and 22%
  Population Healthy Nuclei (%): 74% and 55%
  Population Hoechst High Intensity Objects (%): 2% and 8%
  Population Membrane Permeable-Phenotype (%): 1% and 6%
  Population Mitochondria Different-Phenotype (%): 7% and 2%
  Population Mitotic Cells (%): 52% and 50%
  Population Normal (%): 97% and 92%
  Population Pyknosed Nuclei (%): 13% and 22%
  Population Tubulin-Different-Phenotype (%): 30% and 48%
  Total Cell Count: 190 and 175
[5]
  Population Apoptotic (%): 62% and 75%
  Population Fragmented Nuclei (%): 21% and 26%
  Population Healthy Nuclei (%): 66% and 60%
  Population Hoechst High Intensity Objects (%): 5% and 2%
  Population Membrane Permeable-Phenotype (%): 1% and 8%
  Population Mitochondria Different-Phenotype (%): 5% and 3%
  Population Mitotic Cells (%): 37% and 25%
  Population Normal (%): 94% and 97%
  Population Pyknosed Nuclei (%): 12%
  Population Tubulin-Different-Phenotype (%): 30% and 55%
  Total Cell Count: 135 and 99
[6]
  Population Apoptotic (%): 63% and 51%
  Population Fragmented Nuclei (%): 13% and 33%
  Population Healthy Nuclei (%): 73% and 49%
  Population Hoechst High Intensity Objects (%): 5% and 6%
  Population Membrane Permeable-Phenotype (%): 3%
  Population Mitochondria Different-Phenotype (%): 10% and 4%
  Population Mitotic Cells (%): 36% and 48%
  Population Normal (%): 94% and 93%
  Population Pyknosed Nuclei (%): 12% and 17%
  Population Tubulin-Different-Phenotype (%): 40% and 43%
  Total Cell Count: 187

## CC(C)CNc1nc(N2CCN(CC3CCCOC3)CC2)ncc1C(=O)NCc1ccccc1 (centres undefined)
[1]
  Population Apoptotic (%): 34% and 80.22%
  Population Fragmented Nuclei (%): 39.83% and 19.74%
  Population Healthy Nuclei (%): 17.8% and 20.39%
  Population Hoechst High Intensity Objects (%): 0%
  Population Membrane Permeable-Phenotype (%): 9.52% and 19.35%
  Population Mitochondria Different-Phenotype (%): 9.52% and 6.45%
  Population Normal (%): 100%
  Population Pyknosed Nuclei (%): 42.37% and 59.87%
  Total Cell Count: 118 and 152
[2]
  Population Apoptotic (%): 39.68% and 87.25%
  Population Fragmented Nuclei (%): 33.58% and 21.43%
  Population Healthy Nuclei (%): 19.4% and 12.34%
  Population Hoechst High Intensity Objects (%): 0%
  Population Mitochondria Different-Phenotype (%): 57.69% and 63.16%
  Population Normal (%): 100%
  Population Pyknosed Nuclei (%): 47.01% and 66.23%
  Population Tubulin-Different-Phenotype (%): 57.69% and 94.74%
  Total Cell Count: 134 and 154
[3]
  Population Apoptotic (%): 32.61% and 81.58%
  Population Healthy Nuclei (%): 30.28% and 37.59%
  Population Hoechst High Intensity Objects (%): 0%
  Population Membrane Permeable-Phenotype (%): 9.09% and 24.53%
  Population Mitochondria Different-Phenotype (%): 24.24% and 15.09%
  Population Normal (%): 100%
  Population Pyknosed Nuclei (%): 42.2% and 53.9%
  Population Tubulin-Different-Phenotype (%): 39.39% and 67.92%
  Total Cell Count: 109 and 141
[4]
  Population Apoptotic (%): 59.65% and 72.31%
  Population Fragmented Nuclei (%): 28.46% and 10.32%
  Population Healthy Nuclei (%): 27.69% and 47.74%
  Population Hoechst High Intensity Objects (%): 0%
  Population Mitochondria Different-Phenotype (%): 58.33% and 47.3%
  Population Mitotic Cells (%): 40.35% and 27.69%
  Population Normal (%): 100%
  Population Pyknosed Nuclei (%): 43.85% and 41.94%
  Population Tubulin-Different-Phenotype (%): 66.67% and 87.84%
  Total Cell Count: 130 and 155
[5]
  Population Apoptotic (%): 33.33% and 68.42%
  Population Fragmented Nuclei (%): 15.25% and 14.4%
  Population Healthy Nuclei (%): 64.41% and 70.4%
  Population Hoechst High Intensity Objects (%): 0%
  Population Membrane Permeable-Phenotype (%): 13.16% and 19.32%
  Population Mitochondria Different-Phenotype (%): 36.84% and 19.32%
  Population Mitotic Cells (%): 66.67% and 31.58%
  Population Normal (%): 100%
  Population Pyknosed Nuclei (%): 20.34% and 15.2%
  Population Tubulin-Different-Phenotype (%): 35.53% and 67.05%
  Total Cell Count: 118 and 125
[6]
  Population Apoptotic (%): 52.78% and 75%
  Population Fragmented Nuclei (%): 19.46% and 17.61%
  Population Healthy Nuclei (%): 56.38% and 72.33%
  Population Hoechst High Intensity Objects (%): 0%
  Population Mitochondria Different-Phenotype (%): 60.71% and 47.83%
  Population Mitotic Cells (%): 47.22% and 25%
  Population Normal (%): 100%
  Population Pyknosed Nuclei (%): 24.16% and 10.06%
  Population Tubulin-Different-Phenotype (%): 70.24% and 84.35%
  Total Cell Count: 149 and 159

From ChEMBL document CHEMBL5724801, “EUbOPEN Chemogenomics Library - Multiplex” (2024)
